Laboratory results taken from ChEMBL document CHEMBL3864151, “Discovery of imidazopyridazines as potent Pim-1/2 kinase inhibitors” (Bioorg Med Chem Lett, 2016).
In brackets after ≈: the same amount, converted by molar mass. Activity calls are given as the source filed them. The calls are words filed in the database; no cut-off is given here.

Key:
[1] = Intrinsic clearance in rat liver microsomes at 1 uM after 30 mins by LC-MS HRMS analysis; type: ADME; conditions: read-out: CLH
[2] = Clearance in Sprague-Dawley rat at 2 mg/kg, iv; type: ADME, organism-based; conditions: in vivo
Procedure, shortened: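 Male Sprague Dawley rats, 3 animals per dosing route, mean values. iv dose 2 mg/kg as a solution in DMSO; po dose 5 mg/kg in 1% Tween 80, 2% HPMC, 97% water/methanesulfonic acid pH 2.2.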

[3] = molecular target: Voltage-gated inwardly rectifying potassium channel KCNH2 (Homo sapiens, UniProt Q12809); assay: Inhibition of radiolabeled dofetilide binding to human ERG expressed in HEK293 cells
[4] = Aqueous solubility in pH 7.4 PBS after 48 to 72 hrs by HPLC analysis; type: physicochemical
Procedure, shortened: (§1)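 Aqueous solubility determined in 0.01N HCl, PBS (pH 7.4) and FaSIF (pH 6.8).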

[5] = Aqueous solubility in pH 6.8 FsSIF after 48 to 72 hrs by HPLC analysis; type: physicochemical; procedure, shortened: as §1
[6] = molecular target: Casein kinase II subunit alpha (Homo sapiens) (UniProt P68400); assay: Competitive binding affinity to full length wild type human CSNK2A1 expressed in mammalian expression system at 10 uM by kinomescan method relative to control
Procedure, shortened: (§2)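 DiscoveRX scanMAX kinase panel of protein and lipid kinases and common mutants; competitive binding of compound at 10 µM expressed as percentage of control (POC).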

[7] = molecular target: Casein kinase II subunit alpha' (Homo sapiens) (UniProt P19784); assay: Competitive binding affinity to full length wild type human CSNK2A2 expressed in mammalian expression system at 10 uM by kinomescan method relative to control; procedure, shortened: as §2
Homo sapiens = species: Homo sapiens; assay: Competitive binding affinity to wild type human DYRK at 10 uM by kinomescan method relative to control; procedure, shortened: as §2
[8] = molecular target: Mitogen-activated protein kinase 15 (Homo sapiens) (UniProt Q8TD08); assay: Competitive binding affinity to partial length wild type human ERK8 expressed in bacterial expression system at 10 uM by kinomescan method relative to control; procedure, shortened: as §2
[9] = tested on: Receptor-type tyrosine-protein kinase FLT3 (Homo sapiens), P36888 [D835Y]; assay: Competitive binding affinity to partial length […] human FLT3 D835Y expressed in bacterial expression system at 10 uM by kinomescan method relative to control
Procedure, shortened: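 Single-concentration (10 µM) screen in the scanMAX competition-binding panel of protein and lipid kinases and their common mutants. Binding is expressed as percentage of control (POC).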

[10] = molecular target: Glycogen synthase kinase-3 alpha (Homo sapiens) (UniProt P49840); assay: Competitive binding affinity to full length wild type human GSK3A expressed in bacterial expression system at 10 uM by kinomescan method relative to control; procedure, shortened: as §2
[11] = molecular target: Glycogen synthase kinase-3 beta (Homo sapiens) (UniProt P49841); assay: Competitive binding affinity to full length wild type human GSK3B expressed in mammalian expression system at 10 uM by kinomescan method relative to control; procedure, shortened: as §2
[12] = molecular target: Homeodomain-interacting protein kinase 2 (Homo sapiens) (UniProt Q9H2X6); assay: Competitive binding affinity to partial length wild type human HIPK2 expressed in mammalian expression system at 10 uM by kinomescan method relative to control; procedure, shortened: as §2
[13] = molecular target: Serine/threonine-protein kinase TAO1 (Homo sapiens) (UniProt Q7L7X3); assay: Competitive binding affinity to partial length wild type human TAOK1 expressed in mammalian expression system at 10 uM by kinomescan method relative to control; procedure, shortened: as §2
[14] = molecular target: Serine/threonine-protein kinase TAO2 (Homo sapiens) (UniProt Q9UL54); assay: Competitive binding affinity to partial length wild type human TAOK2 expressed in mammalian expression system at 10 uM by kinomescan method relative to control; procedure, shortened: as §2
[15] = molecular target: Serine/threonine-protein kinase TAO3 (Homo sapiens) (UniProt Q9H2K8); assay: Competitive binding affinity to partial length wild type human TAOK3 expressed in mammalian expression system at 10 uM by kinomescan method relative to control; procedure, shortened: as §2
[16] = molecular target: Serine/threonine-protein kinase VRK2 (Homo sapiens) (UniProt Q86Y07); assay: Competitive binding affinity to partial length wild type human VRK2 expressed in mammalian expression system at 10 uM by kinomescan method relative to control; procedure, shortened: as §2
[17] = Antiproliferative activity against human MOLP8 cells after 72 hrs by CellTiter-Glo assay; type: functional, cell-based; conditions: MOLP-8, 72 h
[18] = Antiproliferative activity against human KMS28BM cells after 72 hrs by CellTiter-Glo assay; type: functional, cell-based; conditions: KMS-28BM
[19] = Antiproliferative activity against human KMS12PE cells after 72 hrs by CellTiter-Glo assay; type: functional, cell-based; conditions: KMS-12-PE
[20] = Antiproliferative activity against human KARPAS620 cells after 72 hrs by CellTiter-Glo assay; type: functional, cell-based; conditions: Karpas-620, 72 h
[21] = Antiproliferative activity against human KMS-12-BM cells after 72 hrs by CellTiter-Glo assay; type: functional, cell-based
[22] = Antiproliferative activity against human SKMM-2 cells after 72 hrs by CellTiter-Glo assay; type: functional, cell-based; conditions: SK-MM-2, 72 h
[23] = Antiproliferative activity against human L363 cells after 72 hrs by CellTiter-Glo assay; type: functional, cell-based; conditions: L-363, 72 h
[24] = Antiproliferative activity against human NCI-H929 cells after 72 hrs by CellTiter-Glo assay; type: functional, cell-based; conditions: NCI-H929, 72 h
[25] = Antiproliferative activity against human JJN-3 cells after 72 hrs by CellTiter-Glo assay; type: functional, cell-based; conditions: JJN-3, 72 h
[26] = Antiproliferative activity against human KMS26 cells after 72 hrs by CellTiter-Glo assay; type: functional, cell-based; conditions: KMS-26, 72 h
[27] = Antiproliferative activity against human MM1R cells after 72 hrs by CellTiter-Glo assay; type: functional, cell-based; conditions: MM.1R
[28] = Antiproliferative activity against human RPMI8226 cells after 72 hrs by CellTiter-Glo assay; type: functional, cell-based; conditions: RPMI-8226, 72 h
[29] = Antiproliferative activity against human KMM1 cells after 72 hrs by CellTiter-Glo assay; type: functional, cell-based; conditions: KMM-1, 72 h
[30] = Antiproliferative activity against human U266B1 cells harboring BRAF mutant after 72 hrs by CellTiter-Glo assay; type: functional, cell-based; conditions: U-266, 72 h
[31] = Inhibition of Pim signaling in human KMS-12-BM cells assessed as upregulation of Pim1 expression at […] after 4 to 72 hrs by Western blot method; type: cell-based
[32] = Inhibition of Pim signaling in human KMS-12-BM cells assessed as upregulation of Pim3 expression at […] after 4 to 72 hrs by Western blot method; type: cell-based
[33] = Effect on total BAD levels in human KMS-12-BM cells at […] after 4 to 72 hrs by Western blot method; type: ADME, cell-based
KMS-12-BM [34] = assay: Induction of apoptosis in human KMS-12-BM cells assessed as increase in cleaved caspase 3 levels at […] after 4 to 72 hrs by Western blot method; type: functional, cell-based
KMS-12-BM [35] = assay: Induction of apoptosis in human KMS-12-BM cells assessed as increase in cleaved caspase 6 levels at […] after 4 to 72 hrs by Western blot method; type: functional, cell-based
KMS-12-BM [36] = assay: Induction of apoptosis in human KMS-12-BM cells assessed as increase in cleaved caspase 7 levels at […] after 4 to 72 hrs by Western blot method; type: functional, cell-based

Q: Which microsomal CLint at 1 µM [1] does the source give for `C[C@@H]1C[C@H](N)CN(c2ccncc2Nc2ncc3ccc(-c4c(F)cccc4F)nn23)C1` here?
A: > 399 µL/min/mg

Q: What about the CL [2] of the same molecule?
A: 1.4 L/h/kg

Q: What about the IC50 [3] of the same molecule?
A: 1000 nM

Q: And the solubility [4]?
A: 180 µg/mL (≈ 413 µM)

Q: And the solubility [5]?
A: 150 µg/mL (≈ 344 µM)

Q: And the Activity [6]?
A: 4.2%

Q: And the Activity [7]?
A: 2%

Q: And the Activity (Homo sapiens)?
A: 3.4%

Q: And the Activity [8]?
A: 0.65%

Q: What about the Activity [9] of the same molecule?
A: 6.1%

Q: What about the Activity [10] of the same molecule?
A: 1.4%

Q: What about the Activity [11] of the same molecule?
A: 2.3%

Q: What about the Activity [12] of the same molecule?
A: 1.8%

Q: And the Activity [13]?
A: 0.6%

Q: And the Activity [14]?
A: 7.8%

Q: What about the Activity [15] of the same molecule?
A: 0.4%

Q: What about the Activity [16] of the same molecule?
A: 9.2%

Q: What about the IC50 [17] of the same molecule?
A: 58 nM

Q: And the IC50 [18]?
A: 86 nM

Q: And the IC50 [19]?
A: 130 nM

Q: And the IC50 [20]?
A: 162 nM

Q: And the IC50 [21]?
A: 216 nM

Q: What about the IC50 [22] of the same molecule?
A: 228 nM

Q: And the IC50 [23]?
A: 332 nM

Q: What about the IC50 [24] of the same molecule?
A: 337 nM

Q: And the IC50 [25]?
A: 375 nM

Q: And the IC50 [26]?
A: 393 nM

Q: And the IC50 [27]?
A: 457 nM

Q: What about the IC50 [28] of the same molecule?
A: 569 nM

Q: What about the IC50 [29] of the same molecule?
A: 2120 nM

Q: And the IC50 [30]?
A: 10 µM

Q: What about the Activity [31] of the same molecule?
A: Active

Q: And the Activity [32]?
A: Active

Q: What about the Activity [33] of the same molecule?
A: Non-Toxic

Q: What about the Activity (KMS-12-BM [34]) of the same molecule?
A: Active

Q: What about the Activity (KMS-12-BM [35]) of the same molecule?
A: Active

Q: What about the Activity (KMS-12-BM [36]) of the same molecule?
A: Active
